Test results taken from ChEMBL document CHEMBL3804768, “Structure-Activity Relationship Studies of Mitogen Activated Protein Kinase Interacting Kinase (MNK) 1 and 2 and BCR-ABL1 Inhibitors Targeting Chronic Myeloid Leukemic Cells” (J Med Chem, 2016).
Converted amounts (≈) assume the structure as drawn. The source made the active and inactive calls. The calls are words filed in the database; no cut-off is given here.

Experiments:
[1] = Plasma protein binding in human; format: ADME, cell-free; conditions: read-out: PPB (converted)
[2] = molecular target: Platelet-derived growth factor receptor beta (Homo sapiens, UniProt P09619); assay: Inhibition of human recombinant PDGFRbeta expressed in sf21 cells at 1 uM using Poly(Glu:Tyr) as substrate in presence of [gamma32P]ATP
[3] = molecular target: Proto-oncogene tyrosine-protein kinase receptor Ret (Homo sapiens, UniProt P07949); assay: Inhibition of human recombinant RET expressed in sf21 cells using Poly(Glu:Tyr) as substrate in presence of [gamma32P]ATP
[4] = molecular target: Platelet-derived growth factor receptor alpha (Homo sapiens, UniProt P16234); assay: Inhibition of human recombinant PDGFRalpha expressed in sf21 cells using Poly(Glu:Tyr) as substrate in presence of [gamma32P]ATP
[5] = molecular target: Tyrosine-protein kinase ABL1 (Homo sapiens, UniProt P00519, T315I); assay: Inhibition of full length human recombinant N-terminal His-tagged ABL (2 to 1130 residues) T315I mutant expressed in baculovirus expression system using FL-peptide 2 substrate preincubated for 10 mins followed by substrate addition measured after 60 mins by mobility shift assay
How it was run: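 Buffer is 100 mM HEPES pH 7.5, 10 mM MgCl2, 0.004% Tween 20, 1 mM DTT, 0.003% Brij L23. Enzyme and compound sit 10 min before ATP/substrate is added. The reaction runs 60 min at room temperature, is stopped with 10 mM EDTA, and is read by mobility shift.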

[6] = molecular target: Tyrosine-protein kinase ABL1 (Homo sapiens) (UniProt P00519); assay: Inhibition of ABL1 in human K562 cells over expressing eIF4E assessed as reduction in phosphorylation of Crkl at Tyr207 after 24 hrs by Western blot analysis; format: cell-based
How it was run: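 K562 eIF4E-overexpressing cells were treated at 100, 500 and 1000 nM for 24 h and lysed in RIPA buffer with SDS and protease/phosphatase inhibitors. Equal protein was resolved on 4-12% Bis-Tris gels and blotted to PVDF, with blocking in 5% BSA/PBST. The blot was probed overnight at 4 °C with a Bcr/Abl activity antibody cocktail for Crkl and phospho-Crkl Tyr207, and detected by ECL chemiluminescence.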

[7] = AUC in CD1 mouse at 50 mg/kg, po; format: ADME, organism-based; conditions: in vivo
[8] = Antiproliferative activity against human KCL22 cells after 48 hrs by Cell-Titer-Glo luminescent cell viability assay; format: functional; conditions: KCL-22, 48 h
[9] = system: K562; assay: Antitumor activity against human K562 cells over expressing eIF4E xenografted in po dosed NOD-SCID mouse assessed as tumor growth inhibition administered qd through oral gavage for 14 days; format: functional, organism-based
How it was run: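 Female SCID mice, 7-10 weeks old, received 1 x 10^7 K562 eIF4E-overexpressing cells subcutaneously. At tumor volumes of 75-245 mm³ (w²×l/2) mice were randomized and gavaged once daily for 14 days at 10 mL/kg.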

[10] = system: K562; assay: Antiproliferative activity against human K562 cells over expressing eIF4E after 48 hrs by Cell-Titer-Glo luminescent cell viability assay; format: functional; conditions: K562, 48 h
How it was run: (§1)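 Cells seeded at 5000 per well in growth medium, exposed to serial doses from 0.003 μM to 50 μM for 48 h at 37 °C, 5% CO2. Viability was read by CellTiter-Glo luminescence and GI50 taken from the dose-response curve. Dose response was run in triplicate and the curve repeated twice. K562 eIF4E-overexpressing cells were cultured in RPMI with 10% FBS.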

[11] = Thermodynamic solubility in pH 7 pION buffer at 500 uM incubated for 18 hrs by UV-spectrophotometry; format: physicochemical; conditions: read-out: Therm_solubility
[12] = system: K562; assay: Antiproliferative activity against human K562 cells after 48 hrs by Cell-Titer-Glo luminescent cell viability assay; format: functional; conditions: K562, 48 h; how it was run: as §1
[13] = molecular target: T1, Receptor-type tyrosine-protein kinase FLT3 (Homo sapiens, UniProt P36888); assay: Inhibition of human recombinant FLT3 expressed in sf21 cells using Poly(Glu:Tyr) as substrate in presence of [gamma32P]ATP
T1 sequence (P36888 whole entry): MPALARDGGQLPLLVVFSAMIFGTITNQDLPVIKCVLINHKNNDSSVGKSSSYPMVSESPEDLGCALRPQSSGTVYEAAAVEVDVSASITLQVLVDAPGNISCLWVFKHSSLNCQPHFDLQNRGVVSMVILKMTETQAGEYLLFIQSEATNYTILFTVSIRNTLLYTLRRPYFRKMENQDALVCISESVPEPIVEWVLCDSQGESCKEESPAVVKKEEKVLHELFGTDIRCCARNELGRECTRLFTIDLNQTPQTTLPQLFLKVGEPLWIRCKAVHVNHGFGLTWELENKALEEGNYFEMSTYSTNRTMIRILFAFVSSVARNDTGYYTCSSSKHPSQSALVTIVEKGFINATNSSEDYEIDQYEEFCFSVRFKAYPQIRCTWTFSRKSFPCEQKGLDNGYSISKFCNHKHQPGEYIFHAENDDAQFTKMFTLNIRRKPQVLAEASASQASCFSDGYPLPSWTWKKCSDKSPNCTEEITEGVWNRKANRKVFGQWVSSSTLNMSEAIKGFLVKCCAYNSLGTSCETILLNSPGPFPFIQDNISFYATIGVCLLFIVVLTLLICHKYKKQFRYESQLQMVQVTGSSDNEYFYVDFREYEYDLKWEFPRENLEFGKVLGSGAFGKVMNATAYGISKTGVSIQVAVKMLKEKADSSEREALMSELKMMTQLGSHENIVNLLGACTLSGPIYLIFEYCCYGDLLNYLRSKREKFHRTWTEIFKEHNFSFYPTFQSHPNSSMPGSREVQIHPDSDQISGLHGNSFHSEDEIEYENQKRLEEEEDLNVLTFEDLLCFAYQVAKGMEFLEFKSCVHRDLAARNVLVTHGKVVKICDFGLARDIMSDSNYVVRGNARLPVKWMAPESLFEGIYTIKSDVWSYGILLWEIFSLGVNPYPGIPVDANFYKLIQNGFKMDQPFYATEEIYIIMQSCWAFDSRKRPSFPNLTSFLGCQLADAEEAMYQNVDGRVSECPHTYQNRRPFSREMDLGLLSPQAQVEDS

[14] = molecular target: Fibroblast growth factor receptor 2 (Homo sapiens, UniProt P21802); assay: Inhibition of human recombinant FGFR2 expressed in sf21 cells at 1 uM using Poly(Glu:Tyr) as substrate in presence of [gamma32P]ATP
[15] = system: Mus musculus; assay: In vivo inhibition of MNK1/MNK2 in NOD-SCID mouse tumor xenografted with human K562 cells over expressing eIF4E assessed as inhibition of eIF4E phosphorylation at Ser209 at 50 mg/kg, po qd adminstered through oral gavage measured 4 hrs post dose by AlphaScreen SureFire assay; format: functional, organism-based
How it was run: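 Tumors were excised after the final day-14 oral dose (50 mg/kg) and flash frozen, then homogenized in SureFire lysis buffer with protease and phosphatase inhibitors. Lysate protein was normalized to 0.5 mg/mL by A280. Phospho-eIF4E Ser209 was read by AlphaScreen SureFire with 2 h acceptor and 2 h donor incubations at room temperature. Inhibition was calculated against the 0 h control signal.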

[16] = Oral bioavailability in CD1 mouse at 50 mg/kg; format: ADME, organism-based; conditions: in vivo

Chain of Platelet-derived growth factor receptor beta (P09619 whole entry): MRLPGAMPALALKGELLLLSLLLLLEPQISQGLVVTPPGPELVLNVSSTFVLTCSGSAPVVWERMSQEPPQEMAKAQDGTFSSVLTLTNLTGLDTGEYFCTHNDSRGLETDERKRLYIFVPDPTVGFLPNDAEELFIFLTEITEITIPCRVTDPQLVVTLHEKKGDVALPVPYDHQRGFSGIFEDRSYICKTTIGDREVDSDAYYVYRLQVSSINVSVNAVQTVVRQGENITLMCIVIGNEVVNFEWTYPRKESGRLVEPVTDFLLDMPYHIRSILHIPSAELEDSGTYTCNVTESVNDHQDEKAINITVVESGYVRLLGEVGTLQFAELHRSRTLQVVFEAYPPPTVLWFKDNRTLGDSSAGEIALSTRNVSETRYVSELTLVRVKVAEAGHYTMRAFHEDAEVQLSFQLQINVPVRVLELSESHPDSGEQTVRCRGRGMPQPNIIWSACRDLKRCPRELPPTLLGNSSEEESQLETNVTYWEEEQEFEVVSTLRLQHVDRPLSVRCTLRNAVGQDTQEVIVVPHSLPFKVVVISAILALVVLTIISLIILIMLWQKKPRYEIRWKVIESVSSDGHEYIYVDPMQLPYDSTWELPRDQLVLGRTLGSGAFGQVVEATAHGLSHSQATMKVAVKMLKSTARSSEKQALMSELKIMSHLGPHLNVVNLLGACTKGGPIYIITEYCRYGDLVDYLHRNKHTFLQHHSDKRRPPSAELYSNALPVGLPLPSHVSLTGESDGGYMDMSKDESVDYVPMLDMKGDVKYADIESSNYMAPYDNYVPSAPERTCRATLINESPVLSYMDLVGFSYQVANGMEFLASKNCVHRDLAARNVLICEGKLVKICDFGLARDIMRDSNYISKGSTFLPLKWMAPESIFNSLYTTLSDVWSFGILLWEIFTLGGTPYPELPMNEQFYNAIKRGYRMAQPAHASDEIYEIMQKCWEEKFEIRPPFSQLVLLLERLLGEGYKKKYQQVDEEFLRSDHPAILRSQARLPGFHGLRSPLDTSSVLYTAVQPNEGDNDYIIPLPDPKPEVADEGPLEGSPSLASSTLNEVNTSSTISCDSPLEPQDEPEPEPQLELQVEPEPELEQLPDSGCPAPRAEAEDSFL
Chain of Fibroblast growth factor receptor 2 (P21802 22-821 limits assumed): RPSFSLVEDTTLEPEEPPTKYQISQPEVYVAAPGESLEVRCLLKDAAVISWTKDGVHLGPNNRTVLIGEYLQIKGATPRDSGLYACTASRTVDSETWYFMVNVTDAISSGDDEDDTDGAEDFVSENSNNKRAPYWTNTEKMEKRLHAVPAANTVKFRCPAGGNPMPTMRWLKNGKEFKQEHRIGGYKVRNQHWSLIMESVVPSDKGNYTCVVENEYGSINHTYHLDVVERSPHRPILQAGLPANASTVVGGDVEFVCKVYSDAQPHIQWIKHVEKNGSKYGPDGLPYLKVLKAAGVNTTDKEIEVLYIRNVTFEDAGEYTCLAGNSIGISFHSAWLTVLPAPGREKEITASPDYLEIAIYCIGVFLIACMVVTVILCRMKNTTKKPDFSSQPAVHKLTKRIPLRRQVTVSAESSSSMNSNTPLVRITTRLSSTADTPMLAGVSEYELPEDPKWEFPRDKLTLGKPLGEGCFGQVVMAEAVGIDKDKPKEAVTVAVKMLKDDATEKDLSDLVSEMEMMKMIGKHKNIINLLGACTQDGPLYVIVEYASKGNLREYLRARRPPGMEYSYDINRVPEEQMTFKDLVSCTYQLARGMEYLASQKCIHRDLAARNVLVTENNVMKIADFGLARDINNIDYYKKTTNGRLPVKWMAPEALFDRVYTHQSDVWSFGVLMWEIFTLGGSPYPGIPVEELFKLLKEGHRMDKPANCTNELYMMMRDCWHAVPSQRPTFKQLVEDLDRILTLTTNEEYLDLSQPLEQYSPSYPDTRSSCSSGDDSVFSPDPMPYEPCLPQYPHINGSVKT
Chain of Proto-oncogene tyrosine-protein kinase receptor Ret (P07949 whole entry): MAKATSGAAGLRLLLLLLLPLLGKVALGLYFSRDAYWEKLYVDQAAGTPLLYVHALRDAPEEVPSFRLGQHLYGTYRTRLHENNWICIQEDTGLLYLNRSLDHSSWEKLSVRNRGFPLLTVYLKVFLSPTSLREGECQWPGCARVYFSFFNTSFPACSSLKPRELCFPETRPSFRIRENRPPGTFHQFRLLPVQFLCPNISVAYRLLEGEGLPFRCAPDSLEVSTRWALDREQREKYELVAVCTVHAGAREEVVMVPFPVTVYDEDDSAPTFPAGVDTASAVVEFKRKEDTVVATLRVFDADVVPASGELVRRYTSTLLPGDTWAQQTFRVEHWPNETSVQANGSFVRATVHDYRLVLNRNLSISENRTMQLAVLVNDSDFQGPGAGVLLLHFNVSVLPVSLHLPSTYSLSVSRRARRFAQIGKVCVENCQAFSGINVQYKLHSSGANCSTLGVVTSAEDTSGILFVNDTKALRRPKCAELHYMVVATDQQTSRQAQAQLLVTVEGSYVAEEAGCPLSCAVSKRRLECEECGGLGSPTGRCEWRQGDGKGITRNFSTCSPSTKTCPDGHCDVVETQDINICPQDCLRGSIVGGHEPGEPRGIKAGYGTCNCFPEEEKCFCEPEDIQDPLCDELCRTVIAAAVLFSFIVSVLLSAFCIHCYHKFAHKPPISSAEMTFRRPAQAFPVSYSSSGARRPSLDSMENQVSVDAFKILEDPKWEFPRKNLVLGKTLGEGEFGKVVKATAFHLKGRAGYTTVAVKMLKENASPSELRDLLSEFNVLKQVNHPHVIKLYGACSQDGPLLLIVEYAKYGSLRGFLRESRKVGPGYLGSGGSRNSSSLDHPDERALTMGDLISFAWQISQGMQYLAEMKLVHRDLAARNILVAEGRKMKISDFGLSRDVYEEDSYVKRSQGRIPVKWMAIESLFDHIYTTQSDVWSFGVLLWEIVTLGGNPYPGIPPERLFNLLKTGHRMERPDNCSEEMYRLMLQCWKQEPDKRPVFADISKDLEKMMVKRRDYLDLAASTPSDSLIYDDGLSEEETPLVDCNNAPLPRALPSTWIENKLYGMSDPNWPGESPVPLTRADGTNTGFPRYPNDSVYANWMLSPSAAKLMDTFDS
Chain of Platelet-derived growth factor receptor alpha (P16234 whole entry, the tested form may be a part): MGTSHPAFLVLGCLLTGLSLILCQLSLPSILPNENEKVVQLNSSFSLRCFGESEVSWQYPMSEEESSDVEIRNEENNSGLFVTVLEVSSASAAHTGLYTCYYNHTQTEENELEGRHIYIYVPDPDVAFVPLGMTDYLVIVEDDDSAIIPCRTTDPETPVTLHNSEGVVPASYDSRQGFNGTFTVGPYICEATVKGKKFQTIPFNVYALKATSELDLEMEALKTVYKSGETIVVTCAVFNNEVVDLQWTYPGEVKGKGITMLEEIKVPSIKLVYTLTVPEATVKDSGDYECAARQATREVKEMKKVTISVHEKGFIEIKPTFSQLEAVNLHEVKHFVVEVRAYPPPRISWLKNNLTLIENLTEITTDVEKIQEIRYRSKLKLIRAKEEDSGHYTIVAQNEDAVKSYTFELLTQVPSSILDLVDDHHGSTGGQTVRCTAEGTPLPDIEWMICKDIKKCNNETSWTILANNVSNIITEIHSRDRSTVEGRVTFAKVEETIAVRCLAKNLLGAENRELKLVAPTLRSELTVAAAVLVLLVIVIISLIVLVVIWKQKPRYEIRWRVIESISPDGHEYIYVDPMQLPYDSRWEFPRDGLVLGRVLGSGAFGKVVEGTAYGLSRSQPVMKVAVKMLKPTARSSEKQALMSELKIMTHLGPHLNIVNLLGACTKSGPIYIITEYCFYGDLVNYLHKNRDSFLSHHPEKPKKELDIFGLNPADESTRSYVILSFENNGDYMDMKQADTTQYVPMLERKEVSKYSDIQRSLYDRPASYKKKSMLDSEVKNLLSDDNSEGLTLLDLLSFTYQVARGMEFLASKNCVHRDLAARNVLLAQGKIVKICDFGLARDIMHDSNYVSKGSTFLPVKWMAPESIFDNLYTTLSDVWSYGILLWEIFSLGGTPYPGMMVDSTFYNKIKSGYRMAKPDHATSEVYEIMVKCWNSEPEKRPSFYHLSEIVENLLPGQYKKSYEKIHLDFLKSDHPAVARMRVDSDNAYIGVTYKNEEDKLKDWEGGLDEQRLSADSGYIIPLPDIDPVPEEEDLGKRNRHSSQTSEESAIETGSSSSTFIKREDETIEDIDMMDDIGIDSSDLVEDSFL

SMILES	fraction unbound [1]	inhibition [2]	IC50 [3]	IC50 [4]	IC50 [5]	inhibition [6]	AUC [7]	GI50 [8]	TGI [9]	GI50 [10]	solubility thermodynamic at 18 h, 500 µM [11]	GI50 [12]	IC50 [13]	inhibition [14]	inhibition [15]	bioavailability [16]
CN1CCN(Cc2ccc(NC(=O)CNc3ccc(-c4ccc(NC(=O)C5CC5)nc4)cc3F)cc2C(F)(F)F)CC1	0.0022	> 99%	1 nM	1280 nM	20 nM	Dose-dependent effect	5130 ng·h/mL	13 nM	Dose-dependent effect	12 nM	3.8 µg/mL (≈ 6.5 µM)	12 nM	20 nM	> 99%	Active	31%
CCN1CCN(Cc2ccc(NC(=O)CNc3ccc(-c4ccc(NC(=O)C5CC5)nc4)cc3)cc2C(F)(F)F)CC1	0.0008	> 99%	7 nM	672 nM	50 nM	Dose-dependent effect	14300 ng·h/mL	50 nM	Dose-dependent effect	51 nM	0.1 µg/mL (≈ 0.172 µM)	58 nM	20 nM	> 99%	Active	80%
